Most compounds without a hit are left out; they make up all but 1.7% or so of the library.
CXCR6 inh – CXCR6 receptor inhibitors, primary screen, cell-based, beta-arrestin, luminescence, CHO-K1 PathHunter, 1536-well; actives 0.36% (n = 360,000); inhibition, % at 20 µM; AID 602244, 2012; in the data active means inhibition above about 34%, passing the limit was not always enough;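 further: antagonist mode with CXCL16 agonist at 10 nM final; 0% = 10 nM CXCL16 with DMSO and 100% = unstimulated wells without agonist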
Target sequence (O00574 whole entry, looked up): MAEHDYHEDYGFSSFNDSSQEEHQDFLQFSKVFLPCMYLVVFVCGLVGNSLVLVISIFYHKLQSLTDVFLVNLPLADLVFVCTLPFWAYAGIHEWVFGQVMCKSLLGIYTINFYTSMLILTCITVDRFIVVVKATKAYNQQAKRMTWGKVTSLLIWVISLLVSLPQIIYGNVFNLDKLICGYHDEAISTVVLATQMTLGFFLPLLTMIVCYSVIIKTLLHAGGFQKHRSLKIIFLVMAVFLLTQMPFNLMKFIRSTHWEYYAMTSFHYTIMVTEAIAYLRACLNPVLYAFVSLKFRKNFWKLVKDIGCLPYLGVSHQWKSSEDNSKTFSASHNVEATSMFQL
APJ antagonist – antagonists of human apelin receptor APJ, primary screen, CHO-K1 cells, beta-arrestin complementation, luminescence; P35414; inhibition, % at 20 µM; actives 0.32% (n = 330,000); AID 2521, 2010;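 active means inhibition above about 40% at 20 µM, limit read from the data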;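 further: cells challenged with 10 nM apelin-13 agonist together with compound; plate controls were apelin-13 plus DMSO wells for no effect and DMSO wells lacking apelin-13 for full effect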
PfG6PD inh – PfG6PD enzyme inhibitors, primary screen, biochemical, fluorescence intensity, uHTS; glucose-6-phosphate dehydrogenase-6-phosphogluconolactonase (Plasmodium falciparum 3D7); PfGluPho enzyme, NADPH resazurin-diaphorase fluorescence; inhibition, % at 20 µM; actives 0.78% (n = 350,000);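 active means inhibition reaching at least a set limit at 20 µM in the primary screen, cut at about 59% in these data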;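 further: 0% = DMSO wells with substrate and 100% = DMSO wells lacking glucose-6-phosphate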
B2AR ag – beta2AR agonists driving receptor internalization, primary screen, cell-based, FAP fluorogen, flow cytometry. Am2.2-beta2AR cells. actives 0.43% (n = 340,000). Beta-2 adrenergic receptor (Homo sapiens), P07550. response, % (concentration not given with the values);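 active means response above a set limit, near 3 SD of response in nonfluorescent compounds, cut at about 42% in these data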
APJ ag – agonists of human apelin receptor APJ, primary screen, CHO-K1 cells, PathHunter beta-arrestin, luminescence; P35414; 0% DMSO wells, 100% apelin; activation, % at 20 µM; actives 0.11% (n = 330,000); AID 2520, 2010;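 active means activation more than six SD over the plate average, tested at 20 µM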;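 further: 0% = DMSO alone and 100% = apelin-13 at 10 nM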
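Test system: CHO-K1 APJ beta-arrestin complementation cell line | Compound: Single test compound dose, 20 µM final, 1% DMSO | Incubation: Compound 90 min 25 °C, reagent 1 h | Measured by: beta-gal luminescence | Read-out basis: APJ–arrestin association signal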
CCR6 antag – CCR6 receptor antagonists, primary screen, cell-based, CHO-K1, luminescence, beta-arrestin, uHTS; CHO-K1 CCR6 PathHunter beta-arrestin, CCL20-stimulated; inhibition, % at 20 µM; actives 0.49% (n = 340,000); AID 493098, 2011;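 active means compounds whose inhibition of the agonist-driven luminescence signal at 20 µM reaches about 50%, limit read from the data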;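 further: cells stimulated with CCL20 at 14 nM final; plate controls were DMSO with CCL20 for no effect and DMSO without agonist for full effect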
PfG6PD confirm – PfG6PD inhibitors, hit retest, confirmation, biochemical, fluorescence intensity, single concentration. shares compounds with PfG6PD inh. recombinant PfGluPho, NADPH-diaphorase-resazurin fluorescence. inhibition, % at 20 µM. actives 34% (n = 2,400). AID 504753, 2011;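 active means inhibition of at least 50% at 20 µM in any single replicate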;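 further: 0% = DMSO with substrate and 100% = DMSO lacking glucose-6-phosphate substrate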
Diaph ctr 10uM – diaphorase inhibitors and chemical oxidizers, confirmation, counter-screen for P. falciparum G6PD inhibitor project, biochemical, fluorescence intensity, 10 µM NADPH | shares compounds with PfG6PD inh | diaphorase-coupled resazurin reduction, NADPH 10 uM | inhibition, % at 20 µM | AID 504862, 2011 | actives 39% (n = 820);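 active means average inhibition reaching 50% or more with the compound at 20 µM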;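 further: resorufin red fluorescence formed as diaphorase reduces resazurin using NADPH; 0% = DMSO with enzyme and 100% = DMSO without enzyme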
Diaphorase 30uM – diaphorase inhibitors and chemical oxidizers, confirmation, counter-screen for P. falciparum G6PD inhibitor project, biochemical, fluorescence intensity, 30 µM NADPH | actives 29% (n = 820) | shares compounds with PfG6PD inh | Diaphorase/resazurin coupled assay, resorufin fluorescence | inhibition, % at 20 µM;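 active means inhibition averaging 50% or more, tested at 20 µM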;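 further: 0% = DMSO with enzyme and 100% = DMSO wells lacking diaphorase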
Numbers without * were called inactive; x = no result shown.

SMILES	CXCR6 inh	APJ antagonist	PfG6PD inh	B2AR ag	APJ ag	CCR6 antag	PfG6PD confirm	others
O=C(O)c1ccc(/C=C2\SC(=S)N(NC(=O)c3ccccc3[N+](=O)[O-])C2=O)cc1	-3	0	-9	1	-4	22	x
OCCN(CCO)c1ccc(C(c2ccc(Cl)cc2)c2ccc(N(CCO)CCO)cc2Cl)c(Cl)c1	-6	-2	3	21	8	-2	x
O=C(CNC(=O)c1ccco1)OCC(=O)c1ccc(Cl)cc1	2	18	-11	-6	0	10	x
COc1ccccc1CN1CC(C(=O)NCc2cnn(C)c2)CCC1=O (stereo unspecified)	3	2	8	2	-7	-3	x
Cc1ccc(N2C(=O)CN(Cc3ccccc3)C2=S)cc1C	-1	19	1	-2	-2	12	x
O=C(CCC(=O)Nc1ccccc1Cl)N/N=C/c1ccccc1	9	-5	105*	-6	1	4	81*	Diaph ctr 10uM=69*;Diaphorase 30uM=48
Cc1cccc(C)c1-c1ccc(CN2C(CC(C)C)C(=O)N(Cc3cn(CC4CCCCC4)nn3)CCS2(=O)=O)cc1 (stereo unspecified)	7	x	10	9	x	9	x
O=C(NC1CCCCC1)C(=S)NCCc1ccccc1	-1	15	65*	-1	-1	2	4
COc1cc(N=c2ssnc2Cl)cc(OC)c1	-2	16	78*	30	-1	14	65*	Diaph ctr 10uM=-34;Diaphorase 30uM=-23
COc1ccc(Cl)cc1/C=C/c1ccc2cccc(O)c2n1	19	39	5	4	-7	38	x
COc1cnn(-c2ccc(C)cc2)c(=O)c1SCc1ccccc1	4	6	66*	-9	-3	9	3
Cc1cc(C)c2c(=O)n3c(nc2c1)C(Cc1ccccc1)NC(=O)c1cccnc1-3 (stereo unspecified)	2	x	59*	x	x	x	4
COc1cc(C(=O)O/N=C2/C=C(C)C(=O)C=C2C)cc(OC)c1OC	-12	3	61*	-2	-2	7	57*	Diaph ctr 10uM=27;Diaphorase 30uM=8
O=C(O)c1ccc(-c2ccc(/C=N/Nc3ccc([N+](=O)[O-])cc3)o2)cc1	13	39	71*	-350	-7	45	36
COc1cccc(-c2[nH]nc3c2C(c2ccsc2)C(C#N)=C(N)O3)c1 (stereo unspecified)	-9	2	61*	0	-2	13	34
O=C(/C=C/c1ccccc1)NNC(=O)c1cccc(Cl)c1	-11	6	-13	-2	-2	10	x
O=C(Nc1sc2c(c1C(=O)O)CCCCC2)c1ccccc1	-2	-12	80*	17	-3	3	35
O=C(c1ccc(Cl)nc1)c1cccs1	x	-23	6	x	-1	3	x
Nc1nonc1-n1nnc(C(=O)N/N=C/c2cccc(Cl)c2)c1-c1ccc2c(c1)OCO2	6	38	119*	1	-3	22	99*	Diaph ctr 10uM=87*;Diaphorase 30uM=66*
COc1ccc(CCn2c(NN)nc3c2c(=O)[nH]c(=O)n3C)cc1	-2	-40	103*	-10	4	-6	88*	Diaph ctr 10uM=-6;Diaphorase 30uM=-2
COc1ccc(-n2c(SCC(=O)NCC3CCCO3)nc3ccccc3c2=O)cc1Cl (stereo unspecified)	0	x	7	x	x	x	x
Cc1ccccc1-c1nc(C(=O)NCC2CCCO2)cc2c1[nH]c1ccccc12 (stereo unspecified)	3	-24	60*	-5	4	26	5
CCc1c(C)sc(NC(=O)C2CCCCC2C(=O)O)c1C(N)=O (stereo unspecified)	1	10	74*	7	0	-1	32
N#CC(C#N)=Cc1cnc(N2CCN(c3ccccc3)CC2)s1	-7	-18	7	1	-2	3	x
CCOC(=O)c1cnc2ccc(C)cc2c1Sc1ccccc1C(=O)OC	18	0	104*	4	-1	6	48*	Diaph ctr 10uM=44;Diaphorase 30uM=39
SMILES	CXCR6 inh	APJ antagonist	PfG6PD inh	B2AR ag	APJ ag	CCR6 antag	PfG6PD confirm	others
COc1ccc(N2CSC3=C(C#N)C(c4cccs4)CC(=O)N3C2)cc1 (stereo unspecified)	-6	-49	-1	1	4	-2	x
Cc1cccc(CS(=O)(=O)Cc2ccc(C(=O)NC3CCCCC3)o2)c1	1	-7	0	4	-1	15	x
CNC(=O)C[C@H]1C(=O)N(c2ccc(Br)cc2)C[C@@H]1CSC	-8	x	-6	x	x	x	x
Cc1cc(C)nc(NC(N)=NC(C)c2ccccc2)n1 (stereo unspecified)	x	10	5	x	-3	9	x
CCCOC1CCCN(C(=O)c2ccc(OC)c(OC3CCN(C(C)C)CC3)c2)C1 (stereo unspecified)	10	12	4	8	-3	-6	x
CCc1ccc(-n2c(C)n[nH]c2=S)cc1	-3	5	28	0	-1	1	x
COc1ccc(NC(=O)Cc2cccc3ccccc23)cc1	3	0	4	-2	-2	9	x
CCOC(=O)c1ccc(NC(=O)COC)cc1	-13	7	-12	10	-3	1	x
Cc1cccn2c(=O)c3cc(C(=O)NC(C)C)c(=N)n(Cc4ccncc4)c3nc12	4	13	73*	-3	-3	0	21
CN1c2cccc3cccc(c23)N(C)C1(C)C	0	-28	71*	0	5	2	39
